Laboratory results published in ChEMBL document CHEMBL1122737, “5-[(Aminoalkyl)amino]-substituted anthra[1,9-cd]pyrazol-6(2H)-ones as novel anticancer agents. Synthesis and biological evaluation” (1984).

Assays:
L1210 = test: Antitumor activity against L1210 lymphocytic cells in vitro; format: functional; conditions: Mus musculus, read-out: ID50 (the source's name)
[1] = In vivo antitumor activity at a single dose of 12.5 mg/kg & 37.5 mg/kg total against mammary adenocarcinoma 16C to assess tumor growth delay (T-C); format: functional, Mus musculus
In short: (§1)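 Mammary adenocarcinoma 16C is implanted sc in mice on day 0. Treatment is iv on days 1, 5 and 9, with dose per injection and total. Tumors are measured in two dimensions three times weekly to give growth delay (T − C, days) and gross log kill. Cured mice are excluded from these calculations.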

[2] = In vivo antitumor activity at a single dose of 6.5 mg/kg & 18.8 mg/kg total against mammary adenocarcinoma 16C to assess tumor growth delay (T-C); format: functional, Mus musculus; in short: as §1
[3] = In vivo antitumor activity at a single dose of 12.5 mg/kg & 37.5 mg/kg total against mammary adenocarcinoma 16C; format: functional, Mus musculus
In short: (§2)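 Mice were inoculated sc with mammary adenocarcinoma 16C on day 0 and given the agent (as the dihydrochloride salt) iv on days 1, 5 and 9. Tumors were measured in two dimensions three times weekly. Tumor growth delay (T − C, days) and gross log kill were derived, with cured mice excluded from these calculations.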

[4] = In vivo antitumor activity at a single dose of 6.5 mg/kg & 18.8 mg/kg total against mammary adenocarcinoma 16C; format: functional, Mus musculus; in short: as §2
P388 [5] = test: In vivo antitumor activity against P388 leukemia cells at a dose of 12.5 mg/kg (single injection) and 25 mg/kg (Total ); format: functional, Mus musculus
In short: (§3)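 Murine P388 leukemia, drug given ip on a q04d × 02 schedule (a slightly modified NCI protocol). Dose is listed per injection and as a total. Read-out is % T/C survival. Mice alive at 30 days count as cured and are left out of % T/C. Cured/tested counts are reported.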

P388 [6] = test: In vivo antitumor activity against P388 leukemia cells at a dose of 25 mg/kg as a single injection and 50 mg/kg as a total; format: functional, Mus musculus; in short: as §3
[7] = Compound was evaluated in vivo for the antitumor activity at a dose of 1.25 mg/kg & 3.75 mg/kg against mammary adenocarcinoma 16C to assess tumor growth delay (T-C).; format: functional, Mus musculus; in short: as §1
[8] = Compound was evaluated in vivo for the antitumor activity at a dose of 2.5 mg/kg & 7.5 mg/kg against mammary adenocarcinoma 16C to assess tumor growth delay (T-C); format: functional, Mus musculus; in short: as §1
P388 [9] = test: In vivo antitumor activity against P388 leukemia cells at a dose of 0.75 mg/kg as a single injection and 1.5 mg/kg as a total; format: functional, Mus musculus; in short: as §3
P388 [10] = test: In vivo antitumor activity against P388 leukemia cells at a dose of 1.5 mg/kg as a single injection and 3 mg/kg as a total; format: functional, Mus musculus; in short: as §3
[11] = In vivo antitumor activity at a single dose of 2.5 mg/kg & 7.5 mg/kg total against mammary adenocarcinoma 16C
[12] = In vivo antitumor activity at a single dose of 1.25 mg/kg & 3.75 mg/kg total against mammary adenocarcinoma 16C
P388 [13] = test: Evaluated in vivo for the antitumor activity against P388 leukemia cells at a dose of 50 mg/kg (single injection) and 100 mg/kg (Total ); format: functional, Mus musculus; in short: as §3
P388 [14] = test: in vivo for the antitumor activity against P388 leukemia cells at a dose of 100 mg/kg (single injection) and 200 mg/kg (Total); format: functional, Mus musculus; in short: as §3

SMILES: O=C1c2c(O)cccc2-c2nn(CCNCCO)c3ccc(NCCNCCO)c1c23 [LOSOXANTRONE]
- IC50 (L1210): 5.13 nM
- T-C [1]: 11.4 days
- T-C [2]: 7 days
- Gross log kill [3]: 3.1
- Gross log kill [4]: 1.9
- T/C (P388 [5]): 219%
- T/C (P388 [6]): 248%

SMILES: O=C1c2c(O)ccc(O)c2C(=O)c2c(NCCNCCO)ccc(NCCNCCO)c21 [MITOXANTRONE]
- T-C [7]: 3 days
- T-C [8]: 4.1 days
- T/C (P388 [9]): 231%
- T/C (P388 [10]): 278%
- Gross kill [11]: 1.1
- Gross kill [12]: 0.8

SMILES: O=C1c2cccc(O)c2-c2nn(CCNCCO)c3ccc(NCCNCCO)c1c23
- T/C (P388 [13]): 172%
- T/C (P388 [14]): 221%
